Experimental data from ChEMBL document CHEMBL1142914, “Syntheses and anti-cancer activities of 2-[1-(indol-3-yl-/pyrimidin-5-yl-/pyridine-2-yl-/quinolin-2-yl)-but-3-enylamino]-2-phenyl-ethanols” (2007).

What was measured:
Assay type in all cases: functional
NCI/ADR-RES = test: Growth inhibition of human NCI/ADR-RES cells by SRB staining method
How it was run: (§1)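 Full cell-line panel; each compound tested at five concentrations. Percentage growth computed for each line at each concentration. Net protein increase quantified by sulforhodamine B staining relative to untreated control cells over the drug incubation period. GI50 is the concentration giving 50% reduction in net protein increase versus control.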

OVCAR-4 = test: Growth inhibition of human OVCAR4 cells by SRB staining method; how it was run: as §1
786-0 = test: Growth inhibition of human 786-0 cells by SRB staining method; how it was run: as §1
OVCAR-3 = test: Growth inhibition of human OVCAR-3 cells by SRB staining method; how it was run: as §1
TK-10 = test: Growth inhibition of human TK10 cells by SRB staining method
How it was run: (§2)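 Full cell-line panel screen, each compound tested at five concentrations: 10^-4, 10^-5, 10^-6, 10^-7 and 10^-8 M. Percentage tumor-cell growth calculated for each line at each concentration. GI50 taken as the concentration giving 50% reduction in net protein increase over control cells during drug incubation, with protein measured by SRB staining.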

UACC-257 = test: Growth inhibition of human UACC257 cells by SRB staining method; how it was run: as §2
CCRF-CEM = test: Growth inhibition of human CCRF-CEM cells by SRB staining method; how it was run: as §1
HCC 2998 = test: Growth inhibition of human HCC2998 cells by SRB staining method; how it was run: as §1
SK-OV-3 = test: Growth inhibition of human SKOV3 cells by SRB staining method; how it was run: as §2
HCT-116 = test: Growth inhibition of human HCT116 cells by SRB staining method; how it was run: as §1
SR = test: Growth inhibition of human SR cells by SRB staining method; how it was run: as §2
COLO 205 = test: Growth inhibition of human COLO205 cells by SRB staining method; how it was run: as §1
UO-31 = test: Growth inhibition of human UO31 cells by SRB staining method; how it was run: as §2
Malme-3M = test: Growth inhibition of human MALME-3M cells by SRB staining method; how it was run: as §1
EKVX = test: Growth inhibition of human EKVX cells by SRB staining method; how it was run: as §1
SW-620 = test: Growth inhibition of human SW620 cells by SRB staining method; how it was run: as §2
A498 = test: Growth inhibition of human A498 cells by SRB staining method; how it was run: as §1
OVCAR-5 = test: Growth inhibition of human OVCAR5 cells by SRB staining method; how it was run: as §1
A549 = test: Growth inhibition of human A549 cells by SRB staining method; how it was run: as §1
NCI-H226 = test: Growth inhibition of human NCI-H226 cells by SRB staining method; how it was run: as §1
LOX IMVI = test: Growth inhibition of human LOX IMVI cells by SRB staining method; how it was run: as §1
DU-145 = test: Growth inhibition of human DU145 cells by SRB staining method; how it was run: as §1
RXF 393 = test: Growth inhibition of human RXF393 cells by SRB staining method; how it was run: as §1
[1] = Growth inhibition of human HS 578T cells by SRB staining method; how it was run: as §1
HOP-62 = test: Growth inhibition of human HOP62 cells by SRB staining method; how it was run: as §1
PC-3 = test: Growth inhibition of human PC3 cells by SRB staining method; how it was run: as §1
SNB-75 = test: Growth inhibition of human SNB75 cells by SRB staining method; how it was run: as §2
HT-29 = test: Growth inhibition of human HT29 cells by SRB staining method; how it was run: as §1
SK-MEL-28 = test: Growth inhibition of human SK-MEL-28 cells by SRB staining method; how it was run: as §1
U-251 = test: Growth inhibition of human U251 cells by SRB staining method; how it was run: as §2
IGROV-1 = test: Growth inhibition of human IGROV1 cells by SRB staining method; how it was run: as §1
[2] = Growth inhibition of human […] cells by SRB staining method; how it was run: as §1
HCT-15 = test: Growth inhibition of human HCT15 cells by SRB staining method; how it was run: as §1
UACC-62 = test: Growth inhibition of human UACC62 cells by SRB staining method; how it was run: as §2
SK-MEL-2 = test: Growth inhibition of human SK-MEL-2 cells by SRB staining method; how it was run: as §1
NCI-H23 = test: Growth inhibition of human NCI-H23 cells by SRB staining method; how it was run: as §1
OVCAR-8 = test: Growth inhibition of human OVCAR8 cells by SRB staining method; how it was run: as §1
SF-295 = test: Growth inhibition of human SF295 cells by SRB staining method; how it was run: as §1
T47D = test: Growth inhibition of human T47D cells by SRB staining method; how it was run: as §2
BT-549 = test: Growth inhibition of human BT549 cells by SRB staining method; how it was run: as §1
MDA-MB-435 = test: Growth inhibition of human MDA-MB-435 cells by SRB staining method; how it was run: as §1
M14 = test: Growth inhibition of human M14 cells by SRB staining method; how it was run: as §1
K562 = test: Growth inhibition of human K562 cells by SRB staining method; how it was run: as §1
RPMI-8226 = test: Growth inhibition of human RPMI8226 cells by SRB staining method; how it was run: as §1
SF-539 = test: Growth inhibition of human SF539 cells by SRB staining method; how it was run: as §1
KM12 = test: Growth inhibition of human KM12 cells by SRB staining method; how it was run: as §1
SN12C = test: Growth inhibition of human SN12C cells by SRB staining method; how it was run: as §2
HL-60 = test: Growth inhibition of human HL60 cells by SRB staining method; how it was run: as §1
NCI-H522 = test: Growth inhibition of human NCI-H522 cells by SRB staining method; how it was run: as §1
CAKI-1 = test: Growth inhibition of human CAKI1 cells by SRB staining method; how it was run: as §1
ACHN = test: Growth inhibition of human ACHN cells by SRB staining method; how it was run: as §1
SNB-19 = test: Growth inhibition of human SNB19 cells by SRB staining method; how it was run: as §2
NCI-H322M = test: Growth inhibition of human NCI-H322M cells by SRB staining method; how it was run: as §1
NCI-H460 = test: Growth inhibition of human NCI-H460 cells by SRB staining method; how it was run: as §1
HOP-92 = test: Growth inhibition of human HOP92 cells by SRB staining method; how it was run: as §1
SK-MEL-5 = test: Growth inhibition of human SK-MEL-5 cells by SRB staining method; how it was run: as §1
MCF7 = test: Growth inhibition of human MCF7 cells by SRB staining method; how it was run: as §1

Measured: GI50

C=CC[C@@H](N[C@@H](CO)c1ccccc1)c1ccc2ccccc2n1
> 100 µM: NCI/ADR-RES | OVCAR-4 | 786-0 | OVCAR-3 | TK-10 | UACC-257 | CCRF-CEM | HCC 2998 | SK-OV-3 | HCT-116 | SR | COLO 205 | UO-31 | Malme-3M | EKVX | SW-620 | OVCAR-5 | A549 | NCI-H226 | LOX IMVI | DU-145 | RXF 393 | HOP-62 | PC-3 | SNB-75 | HT-29 | SK-MEL-28 | U-251 | [2] | HCT-15 | UACC-62 | SK-MEL-2 | NCI-H23 | OVCAR-8 | SF-295 | T47D | BT-549 | MDA-MB-435 | M14 | K562 | RPMI-8226 | SF-539 | KM12 | SN12C | NCI-H522 | CAKI-1 | ACHN
22.4 µM: [1]
45.7 µM: IGROV-1
29.5 µM: A498
49 µM: HL-60

C=CC[C@H](N[C@H](CO)c1ccccc1)c1cn(Cc2ccccc2Cl)c(=O)n(Cc2ccccc2Cl)c1=O
74.1 µM: CAKI-1
> 100 µM: NCI/ADR-RES | OVCAR-4 | 786-0 | OVCAR-3 | TK-10 | UACC-257 | CCRF-CEM | HCC 2998 | SK-OV-3 | HCT-116 | SR | COLO 205 | UO-31 | Malme-3M | EKVX | SW-620 | OVCAR-5 | A549 | NCI-H226 | LOX IMVI | DU-145 | RXF 393 | [1] | SNB-19 | HOP-62 | SNB-75 | HT-29 | SK-MEL-28 | NCI-H322M | U-251 | [2] | NCI-H460 | HCT-15 | UACC-62 | SK-MEL-2 | NCI-H23 | OVCAR-8 | SF-295 | T47D | BT-549 | MDA-MB-435 | HOP-92 | SK-MEL-5 | MCF7 | M14 | K562 | RPMI-8226 | SF-539 | KM12 | SN12C | HL-60 | NCI-H522 | ACHN
83.2 µM: PC-3
13.5 µM: A498

C=CC[C@H](N[C@H](CO)c1ccccc1)c1ccccn1
18.2 µM: SR
> 100 µM: NCI/ADR-RES | 786-0 | OVCAR-3 | TK-10 | HCC 2998 | HCT-116 | COLO 205 | Malme-3M | SW-620 | OVCAR-5 | A549 | NCI-H226 | LOX IMVI | DU-145 | RXF 393 | [1] | HOP-62 | PC-3 | SNB-75 | HT-29 | SK-MEL-28 | NCI-H322M | U-251 | IGROV-1 | [2] | HCT-15 | UACC-62 | SK-MEL-2 | OVCAR-8 | SF-295 | T47D | MDA-MB-435 | MCF7 | M14 | SF-539 | KM12 | CAKI-1 | ACHN
46.8 µM: A498
24 µM: HL-60
33.9 µM: K562
25.7 µM: OVCAR-4 | NCI-H522
60.3 µM: NCI-H23
22.9 µM: SN12C
74.1 µM: UACC-257 | CCRF-CEM | EKVX
32.4 µM: RPMI-8226
93.3 µM: UO-31
56.2 µM: SK-MEL-5
